Compound activity as filed in PubChem BioAssay.
HTR2A ag – mouse Htr2a agonists via beta-arrestin recruitment, primary screen, cell-based, luminescence; activation, % at 7.6 µM; actives 0.66% (n = 360,000); CHO-K1 mHTR2A beta-arrestin complementation; percent of 30 µM serotonin response;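 active = activation above a run cutoff, the mean activation of all tested compounds plus 3 SD, cut at about 14% in these data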;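 also: 0% = plate median of compound wells and 100% = 30 µM serotonin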
VIM-2 inhibitor – VIM-2 metallo-beta-lactamase inhibitors, primary screen, biochemical, epi-absorbance readout, Pseudomonas aeruginosa enzyme | actives 0.89% (n = 290,000) | purified VIM-2, nitrocefin hydrolysis, epi-absorbance fluorescence | inhibition, % at 5.6 µM;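 active = inhibition above the mean of all tested compounds plus 3 SD, cutoff set per screening run, cut at about 7.5% in these data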;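 also: red hydrolysis product quenches plate fluorescence so inhibitors raise well fluorescence; 0% = enzyme with DMSO and 100% = DMSO without enzyme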
IMP-1 inh – IMP-1 metallo-beta-lactamase inhibitors, primary screen, biochemical, epi-absorbance readout, Pseudomonas aeruginosa enzyme; metallo-beta-lactamase IMP-1 (Pseudomonas aeruginosa); purified IMP-1, nitrocefin hydrolysis, epi-absorbance fluorescence; inhibition, % at 5.6 µM; actives 0.45% (n = 290,000); AID 1556, 2009;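 active = inhibition above the mean plus 3 SD of all compounds in the same screening run, cut at about 4.5% in these data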;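 also: 0% = IMP-1 with DMSO and 100% = DMSO wells lacking enzyme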
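assay system = purified recombinant IMP-1 metallo-beta-lactamase enzyme | schedule = 15 min preincubation plus 25 min reaction at 25 °C | signal = Epi-absorbance fluorescence, 480 nm excitation, 530 nm emission | read-out basis = percent inhibition from optical density relative to buffer-blank wells | controls = IMP-1 with DMSO as 0%, enzyme-free DMSO as 100%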
dFosB act – activators of delta FosB homodimer, primary screen, biochemical, fluorescence polarization, TAMRA-CDK5 oligo, single point. purified delta FosB; percent of positive-control signal above neutral wells. activation, % at 25 µM. actives 0.99% (n = 340,000). Protein FosB (Mus musculus), P13346;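 active = mean activation above about 17%, with every replicate also reaching it, limit read from the data, passing the limit was not always enough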
Target sequence (P13346 whole entry, looked up): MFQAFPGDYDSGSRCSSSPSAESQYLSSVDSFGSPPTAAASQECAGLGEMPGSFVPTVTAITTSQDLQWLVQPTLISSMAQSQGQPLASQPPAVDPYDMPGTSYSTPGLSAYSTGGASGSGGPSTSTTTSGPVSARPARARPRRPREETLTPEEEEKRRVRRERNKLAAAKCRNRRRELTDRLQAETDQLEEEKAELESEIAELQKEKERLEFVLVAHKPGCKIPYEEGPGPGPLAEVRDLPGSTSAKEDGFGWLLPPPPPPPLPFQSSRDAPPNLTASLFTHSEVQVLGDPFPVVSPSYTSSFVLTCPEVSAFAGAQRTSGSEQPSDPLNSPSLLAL
VIM-2 confirm – P. aeruginosa VIM-2 enzyme inhibition – biochemical, epi-absorbance, HTS, confirmation | shares compounds with IMP-1 inh | purified VIM-2 enzyme, nitrocefin absorbance | inhibition, % at 5.6 µM | actives 73% (n = 200); in the data active = inhibition above about 8%;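 also: 0% = enzyme with vehicle and 100% = no enzyme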
TEM-1 inh 2 – Serine beta-lactamase TEM-1 inhibition, biochemical epi-absorbance counter-screen for IMP-1/VIM-2 inhibitor program | shares compounds with IMP-1 inh | TEM-1 beta-lactamase, nitrocefin absorbance inhibition | inhibition, % at 5.6 µM | actives 50% (n = 200) | AID 2184, 2009; in the data active = inhibition above about 0.66%
Target sequence (P62593 whole entry, looked up): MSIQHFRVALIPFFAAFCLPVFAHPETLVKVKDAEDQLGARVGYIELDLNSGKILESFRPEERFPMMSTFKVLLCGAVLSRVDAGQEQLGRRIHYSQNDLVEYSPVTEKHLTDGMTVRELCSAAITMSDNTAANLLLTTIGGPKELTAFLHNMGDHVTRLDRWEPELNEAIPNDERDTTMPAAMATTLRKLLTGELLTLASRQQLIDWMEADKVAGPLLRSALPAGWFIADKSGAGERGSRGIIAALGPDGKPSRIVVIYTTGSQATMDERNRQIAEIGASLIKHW
IMP-1 confirm – IMP-1 metallo-beta-lactamase inhibitors, confirmation, biochemical, epi-absorbance, hits shared with VIM-2 screen; actives 60% (n = 200); inhibition, % at 5.6 µM; shares compounds with IMP-1 inh; AID 2189, 2009; purified IMP-1 enzyme, absorbance substrate hydrolysis; in the data active = inhibition above about 4.9%;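 also: 0% = enzyme with vehicle and 100% = vehicle without enzyme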
The depositor's hits bear a star; · = not tested or not shown. An excerpt weighted towards active compounds, which were near 2.5% of everything screened.

SMILES	HTR2A ag	VIM-2 inhibitor	IMP-1 inh	dFosB act	VIM-2 confirm	TEM-1 inh 2	IMP-1 confirm
C=CCn1c(=S)[nH]c2cc(C(=O)NCCc3ccc(S(N)(=O)=O)cc3)ccc2c1=O	1	·	·	5	·	·	·
O=C(CSc1nnc(-c2ccc(O)cc2)n1-c1ccccc1)CC(=O)Nc1ccccc1	0	16*	7.9*	-10	0	-5	-3
CCN1C(=O)c2cccc3c(N)ccc(c23)C1=O	-3	48*	43*	-10	45*	51*	35*
Cc1nn(-c2ccccc2)c(Cl)c1/C=C(\CC(=O)O)c1nc2ccccc2s1	3	24*	8.4*	-5	37*	-5	5.5*
O=C(CSc1nc2nc(-c3cccs3)cc(C(F)(F)F)c2c(=O)[nH]1)C(F)(F)F	4	22*	4.9*	-6	26*	-3	3
O=C1C2C3C=CC(C3)C2C(=O)N1c1ccccc1 (stereo not drawn)	-1	-1	0	6	·	·	·
CCOC(=O)c1c(-c2cccs2)csc1NC(=O)CC(C)C	-5	-1	-7	0	·	·	·
CCN(CC)c1ccc(/C=C(\C#N)C(=O)NCc2ccco2)cc1	·	18*	5.3*	·	-3	-6	-4
COc1ccc(-c2cc(=O)oc3c(C)c(OCC(=O)NCCCn4ccnc4)ccc23)cc1	-4	19*	38*	-6	26*	-4	32*
O=C(COc1ccc([N+](=O)[O-])cc1)NNC(=O)Nc1ccccc1F	4	-6	-1	11	·	·	·
COc1ccc(-n2c(-c3ccc(Cl)cc3)c[n+]3c2CCc2ccccc2-3)cc1	1	0	0	-2	·	·	·
O=C1/C(=C/c2cccnc2)SC(=S)N1c1ccc(O)cc1	1	9.2*	6.0*	4	11*	-3	-2
O=c1[nH]c2c(s1)C(c1ccc(O)cc1)C1C3CCC(C3)C1S2 (stereo not drawn)	-4	4	-1	-7	·	·	·
CC1(C)Cc2nc(-c3ccccc3)nc(SCC(=O)N3CCOCC3)c2CO1	-1	-4	-3	-15	·	·	·
CC[n+]1ccc(/C=C/c2c[nH]c3ccccc23)cc1	3	8.2*	5.6*	2	8.1*	2.7*	4
CC(OC(=O)c1c2c(nc3ccccc13)/C(=C\c1ccc3c(c1)OCO3)CCC2)C(=O)Nc1ccc(S(N)(=O)=O)cc1 (stereo not drawn)	-2	18*	13*	1	15*	29*	10*
CCc1cc(=O)oc2cc(C)c(CN3CCCCC3)c(O)c12	-3	13*	19*	-17	4	-5	-1
C[n+]1cc(C(=O)N2CCCCC2)ccc1/C=C/c1c[nH]c2ccccc12	-4	7	4.9*	-2	14*	0.5*	5.6*
N#CC1=C(N)S[C@H](C(=O)C23CC4CC(CC(C4)C2)C3)[C@H]1c1ccncc1	0	22*	55*	-7	0	-5	5.8*
CCN(C[C@H]1N[C@@](C)(C(=O)OC)[C@H]2C(=O)N(C)C(=O)[C@@H]12)C(=O)Nc1ccc(C(F)(F)F)cc1	10	·	·	-5	·	·	·
O=C(CCC(=O)N1CCN(S(=O)(=O)c2ccccc2Cl)CC1)c1ccccc1	2	·	·	-5	·	·	·
Cc1cccc(C)c1NC(=O)COC(=O)c1c2c(nc3ccccc13)/C(=C\c1ccc3c(c1)OCO3)CCC2	0	20*	17*	-11	0	-4	-1
COc1ccc(-c2occ(C(=O)O)c2C(=O)O)cc1	0	10*	26*	-2	18*	-4	22*
CC1CCN(C(=O)CSc2nnc(CNC(=O)COc3ccc(Cl)cc3)o2)CC1	0	7	35*	-13	1	-1	-1
CCc1cc(=O)oc2c3c(cc(OCC(=O)NCc4cccnc4)c12)OC(C)(C)CC3	1	3	-6	-17	·	·	·
SMILES	HTR2A ag	VIM-2 inhibitor	IMP-1 inh	dFosB act	VIM-2 confirm	TEM-1 inh 2	IMP-1 confirm
Cc1cccc(C(=O)N[C@H](C(=O)Nc2ccc(C)c(S(=O)(=O)N3CCOCC3)c2)C(C)C)c1	1	·	·	0	·	·	·
Cc1ccc(NC(=O)C2C(c3ccccc3)C=CC(c3ccccc3)C2C(=O)O)cc1 (stereo not drawn)	-1	46*	85*	2	7	-4	61*
COc1cc(C)c(NC(=O)C2CCN(S(=O)(=O)c3cccs3)CC2)cc1OC	5	·	·	-3	·	·	·
O=C(NCCNc1ccccc1[N+](=O)[O-])c1cc(F)c(F)cc1Cl	10	-2	-4	-8	·	·	·
CCCCNc1ccc2c3c(cccc13)C(=O)N(CCCC)C2=O	0	15*	12*	-25	22*	63*	18*
Cc1n[nH]c(C)c1Sc1ccccc1[N+](=O)[O-]	-2	-4	-4	2	·	·	·
CCCN1C(=O)c2cccc3c(N4CCCCC4)ccc(c23)C1=O	-3	32*	24*	4	12*	6.5*	5.5*
Cc1cccc(C)c1NC(=O)C(c1ccnc2ccccc12)N1CCN(C)CC1 (stereo not drawn)	-4	·	·	·	·	·	·
O=C(CC(SCc1ccco1)c1ccc(O)cc1)c1cccs1 (stereo not drawn)	-5	8	16*	-10	9.2*	-4	0
COc1ccc(OC)c(NCCN2C(=O)c3ccccc3C2=O)c1	-1	·	·	·	·	·	·
CCOC(=O)C1(C)CCN1C(=O)c1ccc(C(F)(F)F)cc1 (stereo not drawn)	7	·	·	·	·	·	·
CC(C)C(CCN1C(=O)c2ccccc2C1=O)c1ccco1 (stereo not drawn)	2	15*	7.3*	2	33*	-1	19*
O=C(O)C1Sc2[nH]c(=O)sc2C2c3ccc(O)cc3OC(=O)C12 (stereo not drawn)	6	7.9*	8.6*	-9	5	-5	4
Cn1c2ccccc2c2cc(C(=O)NNS(=O)(=O)c3ccc(F)cc3)sc21	4	7	5.0*	-4	-1	-6	-2
CCOC(=O)NC(=O)/C(C#N)=C\Nc1sccc1C(=O)OC	-5	7.7*	9.1*	-3	5	-4	-1
Cc1cc(OCC(=O)OCC(=O)c2ccc[nH]2)ccc1Cl	11	·	·	-3	·	·	·
NC(=O)c1nc(-c2ccco2)nc2c1[nH]c(=O)n2-c1ccc(Cl)c(Cl)c1	5	-5	-4	-4	·	·	·
COC(=O)c1ccc(N2C(c3cc(OC)cc(OC)c3)=Cc3ccc(-c4cccnc4)cc3C2CC(=O)C2CC2)cc1 (stereo not drawn)	-1	·	·	·	·	·	·
CCCCNC(=S)N(C)/N=C/c1ccc(OCC(=O)Nc2c(C)cc(C)cc2C)c(OC)c1	-1	-1	0	0	·	·	·
